Where two headings read alike, the source gives them in different places.
What was measured:
[1] = Fluorophore characterization: emission spectra in solvents; format: physicochemical; details: fluorometer
In short: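 JP-N3 emission spectra were recorded in toluene, acetone, MeOH and H2O. Each spectrum was fitted with a single six-component split pseudo-Voigt curve to give a reference line shape.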

Kv2.1 channels = molecular target: T1, Kv2.1 channels (Rattus norvegicus, UniProt P15387); details: values for GxTX are from ref [23], cited from earlier work
T1 sequence (P15387 1-857): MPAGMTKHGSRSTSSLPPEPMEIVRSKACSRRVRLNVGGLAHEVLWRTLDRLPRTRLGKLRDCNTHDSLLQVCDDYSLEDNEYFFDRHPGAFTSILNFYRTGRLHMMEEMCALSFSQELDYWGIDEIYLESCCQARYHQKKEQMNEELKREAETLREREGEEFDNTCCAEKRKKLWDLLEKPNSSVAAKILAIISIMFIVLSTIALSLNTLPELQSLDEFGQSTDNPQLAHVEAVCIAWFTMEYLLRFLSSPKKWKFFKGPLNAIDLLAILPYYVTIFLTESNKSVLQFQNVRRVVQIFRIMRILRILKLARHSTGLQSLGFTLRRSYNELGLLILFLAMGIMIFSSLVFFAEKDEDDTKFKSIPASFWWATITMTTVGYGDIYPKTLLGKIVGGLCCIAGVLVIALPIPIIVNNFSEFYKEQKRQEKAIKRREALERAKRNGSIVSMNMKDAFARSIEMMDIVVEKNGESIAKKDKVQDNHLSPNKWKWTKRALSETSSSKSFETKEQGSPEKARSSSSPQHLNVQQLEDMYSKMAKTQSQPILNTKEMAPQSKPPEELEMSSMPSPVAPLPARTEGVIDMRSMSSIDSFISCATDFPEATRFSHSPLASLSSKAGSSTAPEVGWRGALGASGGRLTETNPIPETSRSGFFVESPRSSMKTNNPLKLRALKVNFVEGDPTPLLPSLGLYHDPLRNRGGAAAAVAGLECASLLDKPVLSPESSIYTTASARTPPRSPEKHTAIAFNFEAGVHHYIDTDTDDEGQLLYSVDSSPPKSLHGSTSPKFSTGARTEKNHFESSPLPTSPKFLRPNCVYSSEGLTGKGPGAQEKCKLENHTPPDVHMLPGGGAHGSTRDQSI

Kv2.1 closed state VSD = details: ref [22], cited from earlier work; for effect on channel opening / gating charge: Kv2.1
mice = details: injected into mice; no reference or experiment given; cited from earlier work

Compound | emission peak in MeOH ([1]; 200 nM JP-N3, anhydrous MeOH) | emission peak in hydrocarbon ([1]; 200 nM JP-N3, anhydrous hydrocarbon solvent) | Kd (Kv2.1 channels; 0 mV) | koff (Kv2.1 channels; 0 mV) | kon (Kv2.1 channels; 0 mV) | Kd (Kv2.1 channels; −100 mV) | koff (Kv2.1 channels; −100 mV) | kon (Kv2.1 channels; −100 mV) | effect on channel opening / gating charge (Kv2.1 closed state VSD) | affinity for Kv2.1 closed state VSD relative to its open state (Kv2.1 closed state VSD) | toxicity (mice)
[N-]=[N+]=NCc1cc(=O)cc2oc3c4c5c(cc3nc1-2)CCCN5CCC4 [JP-N3, 10-(azidomethyl)-julolidino-phenoxazinone] | 640 nm | 609 nm |  |  |  |  |  |  |  |  | 
Met35Nle guangxitoxin-1E [GxTX] |  |  | 1520 ± 810 nM | 38 ± 9 × 10^−3 s^−1 | 2.5 ± 1.2 × 10^−5 s^−1 nM^−1 | 2.55 ± 1.01 nM | 0.84 ± 0.18 × 10^−3 s^−1 | 3.30 ± 1.10 × 10^−4 s^−1 nM^−1 | inhibiting early, fast gating charge transitions |  | 
guangxitoxin-1E (EGECGGFWWKCGSGKPACCPKYVCSPKWGLCNFPMP; UniProt P84835 1-36, looked up) [GxTX-1E] |  |  |  |  |  |  |  |  | shifting channel opening to more depolarized potentials | 5400 fold | no toxicity up to 10 mg/kg

Source: article PMC7894042 (ACS chemical neuroscience, 2020)
